Bioassay records as filed in PubChem.
RBBP9 inhibitor: human RBBP9 inhibitors, primary screen, biochemical, fluorescence polarization, FP-Rh probe, HTS | Serine hydrolase RBBP9 (Homo sapiens), O75884 | recombinant RBBP9 | inhibition, % at 7.94 µM | hit rate 0.2% among 220,000 | AID 1515, 2009;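 active means inhibition above the campaign mean of all tested compounds plus 3 SD, cut at about 14% in these data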;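 further: plate controls were DMSO wells with RBBP9 for no effect and wells lacking RBBP9 protein for full effect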
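System: RBBP9 protein / Quantity: 2.5 µM RBBP9 dispensing solution, before mixing / Also added: Serine-hydrolase probe FP-Rh, 375 nM pre-mixing / Dosing: 7.94 µM single dose, 0.794% DMSO / Timing: enzyme-compound preincubation 30 min, then probe labeling 45 min, 25 °C / Signal: FP readout at 525/598 nm / Controls: DMSO-treated enzyme wells and wells lacking RBBP9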
Mcl1 Noxa PPI: Mcl-1/Noxa binding inhibitors, primary screen, biochemical, TR-FRET, 1536-well; hit rate 1.5% among 220,000; TR-FRET Mcl-1/Noxa peptide binding, 2 h; Induced myeloid leukemia cell differentiation protein Mcl-1 (Homo sapiens), Q07820; inhibition, % at 21.7 µM; AID 1022, 2008;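 active means compounds that cut the protein-peptide binding signal by more than 50% relative to plate controls in a single-dose test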;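 further: His-tagged Mcl-1 with rhodamine Noxa BH3 peptide and terbium anti-His antibody; 0% = Mcl-1 plus Noxa peptide wells and 100% = peptide-only wells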
Target sequence (Q07820 whole entry, looked up): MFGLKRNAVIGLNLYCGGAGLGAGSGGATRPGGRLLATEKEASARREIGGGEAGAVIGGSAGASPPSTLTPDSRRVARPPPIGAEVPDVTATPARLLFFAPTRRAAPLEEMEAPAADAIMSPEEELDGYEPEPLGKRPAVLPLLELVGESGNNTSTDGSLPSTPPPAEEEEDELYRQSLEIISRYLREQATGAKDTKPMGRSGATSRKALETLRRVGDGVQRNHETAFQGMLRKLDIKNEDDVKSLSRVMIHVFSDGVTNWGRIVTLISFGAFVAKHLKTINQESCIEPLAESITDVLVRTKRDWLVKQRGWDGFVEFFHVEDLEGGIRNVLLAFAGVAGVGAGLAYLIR
Mcl-1 Bim block: inhibitors of Bim peptide binding to Mcl-1, primary screen, biochemical, bead-based flow cytometry, multiplex. Induced myeloid leukemia cell differentiation protein Mcl-1 (Homo sapiens), Q07820. Bim peptide-Mcl-1 binding. inhibition, % at 10 µM. hit rate 0.1% among 190,000; in the data active means inhibition above about 40%;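 further: 0% = no compound tracer wells and 100% = peptide blocker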
EBV gp42 block: Epstein-Barr virus gp42 inhibitors, primary screen, biochemical, uHTS, fluorescence polarization; inhibition, % (tested at 21.74 µM); Fluorescence polarization binding assay, mP read-out; Glycoprotein 42 (Epstein-Barr virus (strain AG876)), Q1HVG2; hit rate 0.42% among 220,000; in the data active means inhibition above about 50%
Mcl1-Bid inh: Mcl-1/Bid binding inhibitors, primary screen, biochemical, TR-FRET, 1536-well. Induced myeloid leukemia cell differentiation protein Mcl-1 (Homo sapiens), Q07820. TR-FRET Mcl-1/Bid-Dy647 peptide binding. inhibition, % at 21.7 µM. hit rate 0.97% among 220,000;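 active means compounds that cut the binding signal by more than half at the single screening dose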;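 further: His-tagged Mcl-1 with europium anti-His antibody binding Bid BH3 peptide; 0% = Mcl-1 plus peptide wells and 100% = peptide-only wells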
MCL1-BIM inh: inhibitors of MCL1 binding to BIM-BH3, primary screen, biochemical, fluorescence polarization. Induced myeloid leukemia cell differentiation protein Mcl-1 (Homo sapiens), Q07820. GST-MCL1 / FITC-Bim-BH3 fluorescence polarization. inhibition, % at 10.9 µM. hit rate 0.68% among 320,000;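 active means inhibition above the mean inhibition of all tested compounds plus 3 SD, set per campaign, cut at about 40% in these data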;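 further: 0% = DMSO wells and 100% = unlabeled Bim-BH3 peptide control; higher means more loss of mP so more displacement of Bim peptide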
BCLXL inh confirm: Bcl-xL inhibitors blocking Bim BH3 binding, confirmation, counter-screen for MCL1 inhibitor project, biochemical, fluorescence polarization; shares compounds with MCL1-BIM inh; GST-Bcl-xL / FITC-Bim BH3 peptide FP binding; inhibition, % at 10.9 µM; hit rate 54% among 1,700;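 active means inhibition above a cutoff equal to the mean inhibition of all tested compounds plus 3 SD, cut at about 30% in these data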;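 further: 0% = DMSO wells and 100% = unlabeled Bim BH3 control peptide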
Target sequence (Q07817 whole entry, looked up): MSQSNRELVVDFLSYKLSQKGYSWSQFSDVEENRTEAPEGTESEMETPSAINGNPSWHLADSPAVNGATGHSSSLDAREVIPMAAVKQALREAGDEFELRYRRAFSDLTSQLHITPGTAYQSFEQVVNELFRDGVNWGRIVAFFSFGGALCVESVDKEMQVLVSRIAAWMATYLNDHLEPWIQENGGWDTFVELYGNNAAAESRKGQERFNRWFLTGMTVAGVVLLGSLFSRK
MCL1 inh confirm: inhibitors of MCL1 binding to BIM-BH3, confirmation, biochemical, fluorescence polarization, triplicate; shares compounds with MCL1-BIM inh; GST-MCL1 / FITC-Bim-BH3 fluorescence polarization; inhibition, % at 10.9 µM; hit rate 61% among 1,700;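 active means inhibition above the average of all tested compounds plus 3 SD, cut at about 40% in these data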;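 further: 0% = DMSO wells and 100% = unlabeled Bim-BH3 control peptide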
The depositor's hits bear a star; nt = no result given. The list is not random: actives were taken first. Their share in the collection is about 2.2%.

SMILES	RBBP9 inhibitor	Mcl1 Noxa PPI	Mcl-1 Bim block	EBV gp42 block	Mcl1-Bid inh	MCL1-BIM inh	BCLXL inh confirm	MCL1 inh confirm
O=C(O)CC/C(=N\NC(=O)c1ccccc1Br)c1ccccc1	-8.8	-3.9	-6.0	0.3	-4.4	4.9	nt	nt
CC(=O)OCCCNc1cc(SCc2ccco2)c2nonc2c1[N+](=O)[O-]	0.5	41.3	0.0	-3.7	-33.5	44.5*	28.7	45.8*
O=C(O)/C=C/c1ccc(S(=O)(=O)NCc2cccnc2)cc1	8.6	1.0	nt	9.1	-43.5	-4.0	nt	nt
N#CC1=C(N)C(C#N)(C#N)C(c2cccnc2)C2CCCC=C12 (configuration not stated)	-3.6	30.7	0.0	49.1	-9.5	81.0*	75.0*	84.9*
CC(C)(C)OC(=O)NCCCCC1=CC2=CC(=O)C(C)(OC(=O)c3ccco3)C(=O)C2=CO1 (configuration not stated)	nt	nt	nt	nt	nt	61.2*	22.7	31.9
N#Cc1ccccc1NC(=O)COC(=O)CCc1ccccc1	nt	nt	nt	nt	nt	3.6	nt	nt
COc1ccc(NC(=O)Nc2ccc3oc(C)nc3c2)cc1	0.4	-0.1	1.0	-5.3	-4.3	4.8	nt	nt
COc1ccc(NC(=O)CN(c2ccc(OC)cc2)S(=O)(=O)c2c(C)nn(C)c2C)cc1	nt	nt	nt	nt	nt	2.2	nt	nt
CCOC(=O)c1cc(C#N)c(SCC(=O)c2cc(C#N)c(SC)nc2C)[nH]c1=O	-6.3	34.2	0.0	22.3	-100.4	116.7*	20.8	18.0
Cc1onc(-c2ccccc2)c1C(=O)OCC(=O)NC(C)c1ccc(Cl)cc1 (configuration not stated)	nt	nt	nt	nt	nt	-13.9	nt	nt
CC(/C=N/n1c(-c2ccco2)n[nH]c1=S)=C\c1ccco1	-7.4	42.3	-3.0	-14.7	-47.2	19.3	nt	nt
O=C(O)CCc1nc(-c2ccccc2)no1	-1.1	23.7	-1.0	5.4	7.7	-6.4	nt	nt
O=C(Cn1c(=O)n(Cc2ccco2)c(=O)c2c3c(sc21)CCCCC3)c1ccccc1	-16.3	41.5	-4.0	15.3	-18.1	43.1*	20.2	32.1
CCCNc1nc(Cl)nc(NCc2cccnc2)n1	-13.1	39.0	nt	-13.5	-23.6	5.0	nt	nt
O=c1oc2ccccc2nc1/C=C(O)/C=C\c1ccccc1	-6.2	1.9	-3.0	-20.3	-6.3	69.0*	-40.2	-94.0
CC1CCC(NC(=O)Cn2cnc3sccc3c2=O)CC1 (configuration not stated)	nt	nt	nt	nt	nt	1.8	nt	nt
N#Cc1c(N)sc(=S)c2c1CCCCC2	-9.7	71.0*	-4.0	49.2	25.2	113.0*	61.6*	75.5*
CN1C(=O)c2ccc(N3CCCC3)cc2C1=O	-7.7	-7.0	1.0	31.5	-5.9	62.7*	46.8*	55.0*
Cc1ccc(N=Nc2c(O)n(CN3CCOCC3)c3ccccc23)cc1	-4.2	-3.2	-2.0	94.0*	-27.9	77.6*	-22.3	-36.0
COc1ccc(NS(=O)(=O)c2ccc(F)c(Cl)c2)cn1	nt	nt	nt	nt	nt	123.6*	48.9*	57.0*
N=C1/C(=C\c2ccc(-c3cccc(C(=O)O)c3)o2)C(=O)N=C2SC=C(c3ccccc3)N12	-5.3	92.7*	nt	82.2*	97.8*	40.5*	10.0	35.3
O=Cc1c(Cl)nc2ccccn2c1=O	-4.3	-20.9	nt	1.4	27.9	59.0*	10.4	10.7
C=CCN1C=C2C(=O)C(C)(OC(=O)CCC(=O)OC)C(=O)C(Br)=C2C=C1c1ccc(OC)cc1 (configuration not stated)	nt	13.1	nt	28.1	-124.3	74.1*	52.0*	56.1*
O=C(O)c1cc(-c2ccco2)nn1-c1cccc(Cl)c1	-7.0	68.7*	-4.0	17.3	0.8	82.1*	17.8	37.9
COc1ccc(NC(=O)COc2cccc(C(F)(F)F)c2)cn1	nt	nt	nt	nt	nt	69.7*	82.4*	92.1*
SMILES	RBBP9 inhibitor	Mcl1 Noxa PPI	Mcl-1 Bim block	EBV gp42 block	Mcl1-Bid inh	MCL1-BIM inh	BCLXL inh confirm	MCL1 inh confirm
CCCOc1ccc(N)cc1N	-1.4	76.3*	4.0	41.6	1.2	124.4*	39.9*	44.5*
O=C(CCCN1C(=O)S/C(=C/C=C/c2ccccc2)C1=O)Nc1ccc(C(=O)O)cc1	nt	nt	nt	nt	nt	7.7	nt	nt
Cc1ccc2c(c1)CCCN2CC(=O)N(C)c1c(N)n(Cc2ccccc2)c(=O)[nH]c1=O	nt	nt	nt	nt	nt	141.2*	132.4*	147.0*
NC(=O)c1cc2c3ccccc3ccn2c1-c1ccccc1	0.7	2.7	nt	4.7	-116.5	59.4*	22.7	26.7
Cc1ccc(-c2nn(CCC(N)=O)c(=O)c3ccccc23)cc1	nt	nt	nt	nt	nt	-2.1	nt	nt
Cc1nc(Cl)c2c(n1)NC1=C(O2)C(=O)CCC1	0.6	2.0	-5.0	136.0*	-66.5	198.0*	145.8*	175.3*
COc1ccc(Cc2nc3ccc(C(=O)NCCCSC)cc3o2)cc1OC	nt	nt	nt	nt	nt	7.6	nt	nt
O=C(Nc1ccc(N2CCOCC2)cc1)c1ccc([N+](=O)[O-])cc1	-1.5	0.3	-3.0	-13.2	-28.3	0.5	nt	nt
C/C(=N\OC(=O)c1ccc(C)cc1)c1sc(C)nc1C	3.8	7.9	0.0	-5.1	-3.4	-4.3	nt	nt
O=C(CSc1nc2ccccc2c(=O)[nH]1)c1ccc(O)c(O)c1	-0.8	21.2	0.0	-7.0	-44.2	48.2*	38.1*	66.3*
O=c1/c(=C\c2ccc(O)cc2)sc2nc(-c3ccccc3)c(-c3ccccc3)n12	-4.0	13.8	nt	-31.5	-15.9	1.9	nt	nt
CC1CCC(NC(=O)c2nn(C)c3c2CSc2ccccc2-3)CC1 (configuration not stated)	nt	nt	nt	nt	nt	4.7	nt	nt
Cc1c(Cl)cnc(NC(=O)COC(=O)c2ccc([N+](=O)[O-])s2)c1Cl	-3.1	93.9*	-4.0	43.5	6.5	60.5*	34.2*	47.9*
CC(C)(C)OC(=O)NCCCC1=CC2=CC(=O)C(C)(OC(=O)C3CCCC3)C(=O)C2=CO1 (configuration not stated)	nt	nt	nt	nt	nt	74.0*	47.6*	66.5*
